Assays:
Influenza B virus = experiment: Antiviral activity against Influenza B virus infected in MDCK cells assessed as reduction of virus-induced cytopathic effect after 3 days by colorimetric formazan-based MTS assay; format: functional, organism-based; conditions: 72 h
Outline: (§1)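 Confluent cell monolayers were infected with 100 CCID50 of virus, and serial dilutions of compound were added at the time of infection.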

Influenza A virus H3N2 = experiment: Antiviral activity against Influenza A virus H3N2 infected MDCK cells assessed as reduction of virus-induced cytopathic effect after 3 days by colorimetric formazan-based MTS assay; format: functional, organism-based; conditions: 72 h; outline: as §1
Human alphaherpesvirus 1 [1] = experiment: Antiviral activity against Human herpesvirus 1 strain KOS infected human HEL cells assessed as reduction of virus-induced cytopathic effect after 3 days by colorimetric formazan-based MTS assay; format: functional, organism-based; conditions: Human alphaherpesvirus 1, KOS, 72 h; outline: as §1
Felid alphaherpesvirus 1 = experiment: Antiviral activity against Felid herpesvirus 1 infected cat CRFK cells assessed as reduction of virus-induced cytopathic effect after 3 days by colorimetric formazan-based MTS assay; format: functional, organism-based; conditions: Felid alphaherpesvirus 1, CRFK, 72 h
Outline: (§2)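 Cells grown to confluency in 96-well plates ([…], Vero for lines 9–10) were infected with 100 CCID50 of virus, and serial compound dilutions were added at infection. Plates were incubated at 37 °C for 3 days, until complete CPE appeared in untreated virus controls.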

[2] = test system: Feline infectious peritonitis virus; experiment: Antiviral activity against Feline Infectious peritonitis virus infected cat CRFK cells assessed as reduction of virus-induced cytopathic effect after 3 days by colorimetric formazan-based MTS assay; format: functional, organism-based; conditions: Alphacoronavirus 1, CRFK, 72 h; outline: as §1
[3] = Cytotoxicity against Felis catus (cat) CRFK cells assessed as change in cellular morphology; format: cell-based; conditions: crfk
Outline: (§3)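 Uninfected cells were exposed to compound in parallel with the antiviral cultures. The read-out is the minimum cytotoxic concentration that causes a microscopically detectable alteration of normal cell morphology.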

[4] = Inhibition of beta lactamase assessed as increase in time taken for iodine decolorization relative to control; parameters: concentration or dose not given beside the values; conditions: concentration not given here
[5] = Inhibition of beta lactamase assessed as time for decolorization of iodine (reference value: 79.5 secs)
CCRF-CEM = experiment: Cytotoxicity against Homo sapiens (human) CEM cells assessed as growth inhibition after 72 hr by coulter counter analysis; format: functional, cell-based
Outline: (§4)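 Cells in growth medium were allowed to proliferate with variable compound amounts at 37 °C in a humidified CO2 atmosphere. Incubation ran 48 h for L1210, 72 h for CEM and 96 h for HeLa. Cells were then counted with a Coulter counter.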

L1210 = experiment: Cytotoxicity against Mus musculus (mouse) L1210 cells assessed as growth inhibition after 48 hr by coulter counter analysis; format: functional, cell-based; conditions: L1210, 48 h; outline: as §4
Influenza A virus = experiment: Antiviral activity against Unidentified Influenza A virus (H1N1) infected MDCK cells assessed as reduction of virus-induced cytopathic effect after 3 days by colorimetric formazan-based MTS assay; format: functional, organism-based; conditions: 72 h; outline: as §1
[6] = (§5) Cytotoxicity against MDCK cells assessed as change in cellular morphology; format: cell-based, Canis lupus familiaris; conditions: dog, MDCK cells; outline: as §3
MDCK = experiment: as §5; format: cell-based, Canis lupus familiaris; conditions: dog, mdck; outline: as §3
Punta Toro virus = experiment: Antiviral activity against Punta Toro virus infected in African green monkey Vero cells assessed as reduction of virus-induced cytopathic effect after 3 days by colorimetric formazan-based MTS assay; format: functional, organism-based; conditions: 72 h; outline: as §1
Coxsackievirus B4 [7] = experiment: Antiviral activity against Human coxsackievirus B4 infected African green monkey Vero cells assessed as reduction of virus-induced cytopathic effect after 3 days by colorimetric formazan-based MTS assay; format: functional, organism-based; conditions: Enterovirus B, 72 h; outline: as §1
Respirovirus muris = experiment: Antiviral activity against Sendai virus infected African green monkey Vero cells assessed as reduction of virus-induced cytopathic effect after 3 days by colorimetric formazan-based MTS assay; format: functional, organism-based; conditions: 72 h
[8] = test system: Mammalian orthoreovirus 1; experiment: Antiviral activity against Mammalian orthoreovirus 1 infected African green monkey Vero cells assessed as reduction of virus-induced cytopathic effect after 3 days by colorimetric formazan-based MTS assay; format: functional, organism-based; conditions: Mammalian orthoreovirus 1, Vero, 72 h; outline: as §2
Human respirovirus 3 = experiment: Antiviral activity against Human parainfluenza virus 3 infected African green monkey Vero cells assessed as reduction of virus-induced cytopathic effect after 3 days by colorimetric formazan-based MTS assay; format: functional, organism-based; conditions: Human respirovirus 3, Vero, 72 h; outline: as §2
[9] = Cytotoxicity against Chlorocebus aethiops (African green monkey) Vero cells assessed as change in cellular morphology; format: cell-based; conditions: chlorocebus sabaeus
[10] = test system: Respiratory syncytial virus; experiment: Antiviral activity against Respiratory syncytial virus infected human HeLa cells assessed as reduction of virus-induced cytopathic effect after 3 days by colorimetric formazan-based MTS assay; format: functional, organism-based; conditions: 72 h; outline: as §1
[11] = test system: Vesicular stomatitis virus; experiment: Antiviral activity against Vesicular stomatitis virus infected human HeLa cells assessed as reduction of virus-induced cytopathic effect after 3 days by colorimetric formazan-based MTS assay; format: functional, organism-based; conditions: 72 h; outline: as §1
Coxsackievirus B4 [12] = experiment: Antiviral activity against Human coxsackievirus B4 infected human HeLa cells assessed as reduction of virus-induced cytopathic effect after 3 days by colorimetric formazan-based MTS assay; format: functional, organism-based; conditions: Enterovirus B, 72 h; outline: as §1
[13] = (§6) Cytotoxicity against Homo sapiens (human) HeLa cells assessed as change in cellular morphology; format: cell-based; conditions: HeLa cells; outline: as §3
HeLa = experiment: as §6; format: cell-based; conditions: hela; outline: as §3
Human alphaherpesvirus 1 [14] = experiment: Antiviral activity against acyclovir-resistant thymidine kinase negative Human herpesvirus 1 strain KOS infected human HEL cells assessed as reduction of virus-induced cytopathic effect after 3 days by colorimetric formazan-based MTS assay; format: functional, organism-based; conditions: Human alphaherpesvirus 1, KOS, 72 h; outline: as §1
[15] = test system: Vesicular stomatitis virus; experiment: Antiviral activity against Vesicular stomatitis virus infected human HEL cells assessed as reduction of virus-induced cytopathic effect after 3 days by colorimetric formazan-based MTS assay; format: functional, organism-based; conditions: 72 h; outline: as §1
Vaccinia virus = experiment: Antiviral activity against Vaccinia virus infected human HEL cells assessed as reduction of virus-induced cytopathic effect after 3 days by colorimetric formazan-based MTS assay; format: functional, organism-based; conditions: Orthopoxvirus vaccinia, 72 h; outline: as §1
Human alphaherpesvirus 2 = experiment: Antiviral activity against Human herpesvirus 2 strain G infected human HEL cells assessed as reduction of virus-induced cytopathic effect after 3 days by colorimetric formazan-based MTS assay; format: functional, organism-based; conditions: Human alphaherpesvirus 2, strain G, 72 h; outline: as §1
[16] = Cytotoxicity against Homo sapiens (human) HEL cells assessed as change in cellular morphology; format: cell-based
Candida albicans = experiment: Antifungal activity against Candida albicans assessed as growth inhibition at 50 ug/ml by cup-plate method (reference value: 8 to 10 mm); format: functional; conditions: read-out: DIZ
Aspergillus niger = experiment: Antifungal activity against Aspergillus niger assessed as growth inhibition at 50 ug/ml by cup-plate method (reference value: 8 to 10 mm); format: functional; conditions: read-out: DIZ
Salmonella typhi = experiment: Antibacterial activity against Salmonella enterica subsp. enterica serovar Typhi assessed as growth inhibition at 50 ug/ml by cup-plate method (reference value: 8 to 10 mm); format: functional; conditions: read-out: DIZ
Proteus vulgaris = experiment: Antibacterial activity against Proteus vulgaris assessed as growth inhibition at 50 ug/ml by cup-plate method (reference value: 8 to 10 mm); format: functional; conditions: read-out: DIZ
Escherichia coli = experiment: Antibacterial activity against Escherichia coli assessed as growth inhibition at 50 ug/ml by cup-plate method (reference value: 8 to 10 mm); format: functional; conditions: read-out: DIZ
Bacillus subtilis = experiment: Antibacterial activity against Bacillus subtilis assessed as growth inhibition at 50 ug/ml by cup-plate method (reference value: 8 to 10 mm); format: functional; conditions: read-out: DIZ
Klebsiella pneumoniae = experiment: Antibacterial activity against Klebsiella pneumoniae assessed as growth inhibition at 50 ug/ml by cup-plate method (reference value: 8 to 10 mm); format: functional; conditions: read-out: DIZ
Staphylococcus aureus = experiment: Antibacterial activity against Staphylococcus aureus assessed as growth inhibition at 50 ug/ml by cup-plate method (reference value: 8 to 10 mm); format: functional; conditions: read-out: DIZ

Question: Which results are given for `CCN(CC)CN1C(=O)/C(=N/NC(=S)Nc2ccccc2)c2ccccc21`?
Answer: EC50 (Influenza B virus): > 0.16 µM; EC50 (Influenza A virus H3N2): > 0.16 µM; EC50 (Human alphaherpesvirus 1 [1]): 20 µM; EC50 (Felid alphaherpesvirus 1): > 20 µM; EC50 [2]: > 20 µM; CC50 [3]: 32.3 µM; inhibition [4]: 50.2%; TIME [5]: 0.0443 h; IC50 (CCRF-CEM): 11 µM; IC50 (L1210): 13 µM; EC50 (Influenza A virus): > 0.16 µM; MCC [6]: 800 nM; CC50 (MDCK): 1.6 µM; EC50 (Punta Toro virus): > 20 µM; EC50 (Coxsackievirus B4 [7]): > 20 µM; EC50 (Respirovirus muris): > 20 µM; EC50 [8]: > 20 µM; EC50 (Human respirovirus 3): > 20 µM; MCC [9]: 100 µM; EC50 [10]: > 20 µM; EC50 [11]: > 20 µM; EC50 (Coxsackievirus B4 [12]): > 20 µM; MCC [13]: ≥ 20 µM; CC50 (HeLa): 10.8 µM; EC50 (Human alphaherpesvirus 1 [14]): > 100 µM; EC50 [15]: > 100 µM; EC50 (Vaccinia virus): 20 µM; EC50 (Human alphaherpesvirus 2): 15 µM; MCC [16]: > 100 µM; zone of inhibition at 50 µg/mL (Candida albicans): 21 mm; zone of inhibition at 50 µg/mL (Aspergillus niger): 21 mm; zone of inhibition at 50 µg/mL (Salmonella typhi): 21 mm; zone of inhibition at 50 µg/mL (Proteus vulgaris): 21 mm; zone of inhibition at 50 µg/mL (Escherichia coli): 11 mm; zone of inhibition at 50 µg/mL (Bacillus subtilis): 11 mm; zone of inhibition at 50 µg/mL (Klebsiella pneumoniae): 11 mm; zone of inhibition at 50 µg/mL (Staphylococcus aureus): 11 mm

— ChEMBL document CHEMBL3045116, “Synthesis and biological evaluation of 2-(5-substituted-1-((diethylamino)methyl)-2-oxoindolin-3-ylidene)-N-substituted-hydrazinecarbothioamides” (Med Chem Res, 2013)
